Data from ChEMBL document CHEMBL5303300, “EUbOPEN Chemogenomics Library - Multiplex” (2023).
“And” between values parts separate entries of the source, which are not always exact repeats. Equal entries are not always repeated.

System: Fibroblast
Experiment: Multiplex assay against human fibroblast
Type: toxicity, cell-based
Conditions: number of replicates 2
Method in brief: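 Tubulin, mitochondrial-mass and membrane-permeability phenotypes are per cents of healthy-nucleus cells. Cells were gated by CellPathfinder machine learning into Hoechst high-intensity objects or normal cells, normal cells into healthy, pyknosed or fragmented nuclei, and pyknosed cells into mitotic or apoptotic. Before that, live cells stained at seeding with Hoechst33342, BioTracker Green Microtubule Cytoskeleton Dye, MitoTracker Red and Annexin V Alexa Fluor 680 were imaged on a CQ1 microscope at 37°C and 5% CO2 after compound addition.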

[1] = 12 h, 1 µM, compound concentration 1 uM
[2] = 12 h, 10 µM, compound concentration 10 uM
[3] = 24 h, 1 µM, compound concentration 1 uM
[4] = 24 h, 10 µM, compound concentration 10 uM
[5] = 48 h, 1 µM, compound concentration 1 uM
[6] = 48 h, 10 µM, compound concentration 10 uM

`O=C1NC(=O)C(c2ccccc2[N+](=O)[O-])=C1Nc1ccc(O)c(Cl)c1` was tested, and the “Population Fragmented Nuclei (%)” value [1] was 10% and 18%, the “Population Healthy Nuclei (%)” value [1] was 77% and 65% and the “Population Hoechst High Intensity Objects (%)” value [1] was 0%. For the same compound, the “Population Membrane Permeable-Phenotype (%)” value [1] was 3% and 7%, the “Population Mitochondria Different-Phenotype (%)” value [1] was 1% and 0% and the “Population Mitotic Cells (%)” value [1] was 87% and 53%. The “Population Normal (%)” value [1] was 100% and 99%, the “Population Pyknosed Nuclei (%)” value [1] was 11% and 16% and the “Population Tubulin-Different-Phenotype (%)” value [1] was 4% and 9%. The “Population Apoptotic (%)” value [2] was 46% and 47%, the “Population Fragmented Nuclei (%)” value [2] was 8% and 12% and the “Population Healthy Nuclei (%)” value [2] was 82% and 80%. The “Population Hoechst High Intensity Objects (%)” value [2] was 0%, the “Population Membrane Permeable-Phenotype (%)” value [2] was 1% and 2% and the “Population Mitochondria Different-Phenotype (%)” value [2] was 0% and 1%. The “Population Mitotic Cells (%)” value [2] was 53% and 52%, the “Population Normal (%)” value [2] was 100% and the “Population Pyknosed Nuclei (%)” value [2] was 9% and 7%. For the same compound, the “Population Tubulin-Different-Phenotype (%)” value [2] was 6% and 5%, the “Population Apoptotic (%)” value [3] was 45% and 57% and the “Population Fragmented Nuclei (%)” value [3] was 10% and 17%. For the same compound, the “Population Healthy Nuclei (%)” value [3] was 84% and 74%, the “Population Hoechst High Intensity Objects (%)” value [3] was 0% and the “Population Membrane Permeable-Phenotype (%)” value [3] was 2% and 4%. For the same compound, the “Population Mitochondria Different-Phenotype (%)” value [3] was 0% and 1%, the “Population Mitotic Cells (%)” value [3] was 54% and 42% and the “Population Normal (%)” value [3] was 100%. For the same compound, the “Population Pyknosed Nuclei (%)” value [3] was 5% and 8%, the “Population Tubulin-Different-Phenotype (%)” value [3] was 5% and 7% and the “Population Apoptotic (%)” value [4] was 40% and 37%. For the same compound, the “Population Fragmented Nuclei (%)” value [4] was 12% and 11%, the “Population Healthy Nuclei (%)” value [4] was 81% and 84% and the “Population Hoechst High Intensity Objects (%)” value [4] was 0%. For the same compound, the “Population Membrane Permeable-Phenotype (%)” value [4] was 2% and 3%, the “Population Mitochondria Different-Phenotype (%)” value [4] was 0% and 1% and the “Population Mitotic Cells (%)” value [4] was 60% and 62%. The “Population Normal (%)” value [4] was 100%, the “Population Pyknosed Nuclei (%)” value [4] was 6% and 3% and the “Population Tubulin-Different-Phenotype (%)” value [4] was 7% and 2%. For the same compound, the “Population Apoptotic (%)” value [5] was 35% and 46%, the “Population Fragmented Nuclei (%)” value [5] was 12% and 19% and the “Population Healthy Nuclei (%)” value [5] was 81% and 73%. For the same compound, the “Population Hoechst High Intensity Objects (%)” value [5] was 0%, the “Population Membrane Permeable-Phenotype (%)” value [5] was 1% and 2% and the “Population Mitochondria Different-Phenotype (%)” value [5] was 0%. For the same compound, the “Population Mitotic Cells (%)” value [5] was 64% and 53%, the “Population Normal (%)” value [5] was 100% and the “Population Pyknosed Nuclei (%)” value [5] was 6%. The “Population Tubulin-Different-Phenotype (%)” value [5] was 3% and 2%, the “Population Apoptotic (%)” value [6] was 33% and 75% and the “Population Fragmented Nuclei (%)” value [6] was 6% and 11%. The “Population Healthy Nuclei (%)” value [6] was 91% and 84%, the “Population Hoechst High Intensity Objects (%)” value [6] was 0% and the “Population Membrane Permeable-Phenotype (%)” value [6] was 3% and 0%. For the same compound, the “Population Mitochondria Different-Phenotype (%)” value [6] was 0%, the “Population Mitotic Cells (%)” value [6] was 66% and 25% and the “Population Normal (%)” value [6] was 100%. For the same compound, the “Population Pyknosed Nuclei (%)” value [6] was 1% and 3% and the “Population Tubulin-Different-Phenotype (%)” value [6] was 7% and 1%.

`CS(=O)(=O)c1ccc(C(=O)Nc2cc(F)cc(COc3cc(F)c(Br)cc3CN3CC[C@H](O)C3)c2)c(Cl)c1.O=CO` was tested, and the “Population Apoptotic (%)” value [1] was 46% and 47%, the “Population Fragmented Nuclei (%)” value [1] was 17% and the “Population Healthy Nuclei (%)” value [1] was 64% and 60%. The “Population Hoechst High Intensity Objects (%)” value [1] was 0%, the “Population Normal (%)” value [1] was 99% and the “Population Pyknosed Nuclei (%)” value [1] was 18% and 26%. For the same compound, the “Total Cell Count” value [1] was 269 and 200, the “Population Apoptotic (%)” value [2] was 67% and 54% and the “Population Fragmented Nuclei (%)” value [2] was 20% and 17%. The “Population Hoechst High Intensity Objects (%)” value [2] was 0%, the “Population Normal (%)” value [2] was 100% and the “Population Pyknosed Nuclei (%)” value [2] was 49% and 35%. For the same compound, the “Total Cell Count” value [2] was 234, the “Population Apoptotic (%)” value [3] was 56% and 57% and the “Population Fragmented Nuclei (%)” value [3] was 20% and 17%. The “Population Healthy Nuclei (%)” value [3] was 65% and 63%, the “Population Hoechst High Intensity Objects (%)” value [3] was 0% and the “Population Normal (%)” value [3] was 100%. For the same compound, the “Population Pyknosed Nuclei (%)” value [3] was 19%, the “Total Cell Count” value [3] was 284 and 204 and the “Population Apoptotic (%)” value [4] was 88% and 75%. The “Population Fragmented Nuclei (%)” value [4] was 11%, the “Population Healthy Nuclei (%)” value [4] was 42% and 51% and the “Population Hoechst High Intensity Objects (%)” value [4] was 0%. For the same compound, the “Population Normal (%)” value [4] was 99% and 100%, the “Population Pyknosed Nuclei (%)” value [4] was 44% and 36% and the “Total Cell Count” value [4] was 134 and 230. The “Population Apoptotic (%)” value [5] was 74% and 71%, the “Population Fragmented Nuclei (%)” value [5] was 25% and the “Population Healthy Nuclei (%)” value [5] was 66% and 65%. For the same compound, the “Population Hoechst High Intensity Objects (%)” value [5] was 0%, the “Population Normal (%)” value [5] was 100% and the “Population Pyknosed Nuclei (%)” value [5] was 8%. The “Total Cell Count” value [5] was 319 and 223, the “Population Apoptotic (%)” value [6] was 93% and 90% and the “Population Fragmented Nuclei (%)” value [6] was 18% and 10%. For the same compound, the “Population Healthy Nuclei (%)” value [6] was 22% and 39%, the “Population Hoechst High Intensity Objects (%)” value [6] was 0% and the “Population Normal (%)” value [6] was 100% and 98%. For the same compound, the “Population Pyknosed Nuclei (%)” value [6] was 58% and 50% and the “Total Cell Count” value [6] was 102 and 177.

With `Cc1ccc2c(N)c(C(=O)NC3CCc4cc(N5CC6CCC(C5)N6)ccc4C3)sc2n1.O=CO` (stereo unspecified) the “Population Apoptotic (%)” value [1] was 50% and 54%, the “Population Fragmented Nuclei (%)” value [1] was 16% and the “Population Healthy Nuclei (%)” value [1] was 73% and 68%. The “Population Hoechst High Intensity Objects (%)” value [1] was 0% and 1%, the “Population Membrane Permeable-Phenotype (%)” value [1] was 2% and the “Population Mitochondria Different-Phenotype (%)” value [1] was 1% and 2%. The “Population Mitotic Cells (%)” value [1] was 50% and 45%, the “Population Normal (%)” value [1] was 99% and 98% and the “Population Pyknosed Nuclei (%)” value [1] was 10% and 15%. The “Population Tubulin-Different-Phenotype (%)” value [1] was 17% and 14%, the “Total Cell Count” value [1] was 232 and 283 and the “Population Apoptotic (%)” value [2] was 38% and 26%. For the same compound, the “Population Fragmented Nuclei (%)” value [2] was 16% and 24%, the “Population Healthy Nuclei (%)” value [2] was 53% and 55% and the “Population Hoechst High Intensity Objects (%)” value [2] was 3% and 5%. The “Population Membrane Permeable-Phenotype (%)” value [2] was 4% and 2%, the “Population Mitochondria Different-Phenotype (%)” value [2] was 3% and 1% and the “Population Mitotic Cells (%)” value [2] was 61% and 73%. The “Population Normal (%)” value [2] was 96% and 94%, the “Population Pyknosed Nuclei (%)” value [2] was 29% and 20% and the “Population Tubulin-Different-Phenotype (%)” value [2] was 23% and 22%. For the same compound, the “Total Cell Count” value [2] was 238 and 259, the “Population Apoptotic (%)” value [3] was 46% and 52% and the “Population Fragmented Nuclei (%)” value [3] was 14%. The “Population Healthy Nuclei (%)” value [3] was 75% and 71%, the “Population Hoechst High Intensity Objects (%)” value [3] was 0% and the “Population Membrane Permeable-Phenotype (%)” value [3] was 2% and 1%. The “Population Mitochondria Different-Phenotype (%)” value [3] was 3% and 2%, the “Population Mitotic Cells (%)” value [3] was 53% and 47% and the “Population Normal (%)” value [3] was 100% and 99%. For the same compound, the “Population Pyknosed Nuclei (%)” value [3] was 10% and 14%, the “Population Tubulin-Different-Phenotype (%)” value [3] was 15% and 14% and the “Total Cell Count” value [3] was 259 and 302. For the same compound, the “Population Apoptotic (%)” value [4] was 48% and 45%, the “Population Fragmented Nuclei (%)” value [4] was 18% and 23% and the “Population Healthy Nuclei (%)” value [4] was 42% and 48%. For the same compound, the “Population Hoechst High Intensity Objects (%)” value [4] was 7% and 6%, the “Population Membrane Permeable-Phenotype (%)” value [4] was 2% and 1% and the “Population Mitochondria Different-Phenotype (%)” value [4] was 13% and 8%. The “Population Mitotic Cells (%)” value [4] was 51% and 54%, the “Population Normal (%)” value [4] was 92% and 93% and the “Population Pyknosed Nuclei (%)” value [4] was 39% and 28%. The “Population Tubulin-Different-Phenotype (%)” value [4] was 23% and 15%, the “Total Cell Count” value [4] was 228 and 250 and the “Population Apoptotic (%)” value [5] was 56% and 60%. The “Population Fragmented Nuclei (%)” value [5] was 27% and 18%, the “Population Healthy Nuclei (%)” value [5] was 67% and 71% and the “Population Hoechst High Intensity Objects (%)” value [5] was 0%. For the same compound, the “Population Membrane Permeable-Phenotype (%)” value [5] was 1%, the “Population Mitochondria Different-Phenotype (%)” value [5] was 1% and 3% and the “Population Mitotic Cells (%)” value [5] was 43% and 40%. The “Population Normal (%)” value [5] was 99%, the “Population Pyknosed Nuclei (%)” value [5] was 5% and 10% and the “Population Tubulin-Different-Phenotype (%)” value [5] was 18% and 17%. The “Total Cell Count” value [5] was 294 and 298, the “Population Apoptotic (%)” value [6] was 67% and 55% and the “Population Fragmented Nuclei (%)” value [6] was 20% and 22%. The “Population Healthy Nuclei (%)” value [6] was 29% and 36%, the “Population Hoechst High Intensity Objects (%)” value [6] was 11% and 10% and the “Population Membrane Permeable-Phenotype (%)” value [6] was 7% and 2%. For the same compound, the “Population Mitochondria Different-Phenotype (%)” value [6] was 21% and 16%, the “Population Mitotic Cells (%)” value [6] was 32% and 44% and the “Population Normal (%)” value [6] was 88% and 89%. For the same compound, the “Population Pyknosed Nuclei (%)” value [6] was 49% and 40%, the “Population Tubulin-Different-Phenotype (%)” value [6] was 25% and 15% and the “Total Cell Count” value [6] was 194 and 215.
